From the RNAGym collection of RNA variant scans (doi:10.1002/anie.201605470)

B1: Osa-1-4 twister ribozyme (parent)
chain: CCGCCUAACACUGCCAAUGCCGGUCCCAAGCCCGGAUAAAAGUGGAGGGGGCGG

Variants of: B1
Assay: self-cleavage, relative activity (ratio to wild type); higher = more cleavage; co-transcriptional
Method in brief: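 The 48 positions downstream of the cleavage site in a 54-nucleotide Oryza sativa twister ribozyme template were synthesised at 97 % wild-type base and 1 % of each other base. The template was transcribed in vitro at 37 °C for 2 h, with self-cleavage allowed during transcription. Reads with or without upstream sequence after deep sequencing marked cleavage status, and relative activity is fraction cleaved normalised to wild type.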
For C33A G19C, the self-cleavage was 0.03.
With C33A G19A the self-cleavage was 0.07.
Work on C33A G19U yielded a self-cleavage of 0.04.
Variant C33A U12G has a self-cleavage of 0.06.
C33A U12A gave a self-cleavage of 0.06.
In the case of C33A U12C, the self-cleavage is reported as 0.06.
In the case of C32A G49C, the self-cleavage is reported as 0.03.
Work on C32A G49A yielded a self-cleavage of 0.04.
Work on C32A G49U yielded a self-cleavage of 0.04.
In the case of C32G G49C, the self-cleavage is reported as 0.04.
With C32G G49U the self-cleavage was 0.05.
With C32G G49A the self-cleavage was 0.05.
For C32G U37G, the self-cleavage was 0.19.
C32G U37A showed a self-cleavage of 0.16.
C32G U37C gave a self-cleavage of 0.14.
C33A G22A showed a self-cleavage of 0.87.
With C33A G22C the self-cleavage was 0.22.
C33A G22U gave a self-cleavage of 0.93.
Work on C33G G45A yielded a self-cleavage of 0.04.
C33G G45U showed a self-cleavage of 0.02.
In the case of C33G G45C, the self-cleavage is reported as 0.02.
With C32U G53U the self-cleavage was 0.09.
With C32U G53A the self-cleavage was 0.09.
With C32U G53C the self-cleavage was 0.05.
With C32A G23C the self-cleavage was 0.03.
Work on C32A G23U yielded a self-cleavage of 0.48.
C32A G23A showed a self-cleavage of 0.17.
Variant C32U U12G has a self-cleavage of 0.09.
Work on C32U U12C yielded a self-cleavage of 0.08.
Work on C32U U12A yielded a self-cleavage of 0.1.
Work on C32U G35U yielded a self-cleavage of 0.06.
C32U G35C showed a self-cleavage of 0.06.
For C32U G35A, the self-cleavage was 0.08.
C32G G34U gave a self-cleavage of 0.08.
With C32G G34C the self-cleavage was 0.06.
For C32G G34A, the self-cleavage was 0.09.
For C32G G50A, the self-cleavage was 0.1.
In the case of C32G G50U, the self-cleavage is reported as 0.11.
Variant C32G G50C has a self-cleavage of 0.09.
Variant C32A G30U has a self-cleavage of 0.02.
For C32A G30A, the self-cleavage was 0.02.
C32A G30C showed a self-cleavage of 0.03.
With C32G G35U the self-cleavage was 0.08.
In the case of C32G G35C, the self-cleavage is reported as 0.07.
With C32G G35A the self-cleavage was 0.09.
In the case of C32G C33G, the self-cleavage is reported as 0.05.
For C32G C33U, the self-cleavage was 0.07.
Work on C32G C33A yielded a self-cleavage of 0.07.
With C32U G54U the self-cleavage was 0.26.
C32U G54A showed a self-cleavage of 0.1.
Variant C32U G54C has a self-cleavage of 0.09.
C33A G13A showed a self-cleavage of 0.02.
C33A G13U gave a self-cleavage of 0.02.
For C33A G13C, the self-cleavage was 0.01.
Work on C32U G51C yielded a self-cleavage of 0.05.
C32U G51U gave a self-cleavage of 0.05.
For C32U G51A, the self-cleavage was 0.07.
C33A G42A gave a self-cleavage of 0.06.
With C33A G42C the self-cleavage was 0.06.
For C33A G42U, the self-cleavage was 0.03.
For C33A U43C, the self-cleavage was 0.06.
C33A U43G showed a self-cleavage of 0.08.
Work on C33A U43A yielded a self-cleavage of 0.08.
C32U C9G gave a self-cleavage of 0.09.
In the case of C32U C9U, the self-cleavage is reported as 0.05.
C32U C9A gave a self-cleavage of 0.02.
Work on C32G G45U yielded a self-cleavage of 0.04.
Variant C32G G45A has a self-cleavage of 0.05.
Work on C32G G45C yielded a self-cleavage of 0.03.
C33G G47C showed a self-cleavage of 0.03.
For C33G G47A, the self-cleavage was 0.03.
C33G G47U showed a self-cleavage of 0.02.
Work on C32G C52G yielded a self-cleavage of 0.16.
With C32G C52A the self-cleavage was 0.12.
With C32G C52U the self-cleavage was 0.2.
With C33G G23U the self-cleavage was 0.03.
C33G G23C gave a self-cleavage of 0.03.
With C33G G23A the self-cleavage was 0.05.
For C32A G47C, the self-cleavage was 0.03.
C32A G47U showed a self-cleavage of 0.04.
C32A G47A gave a self-cleavage of 0.04.
C32G U24A gave a self-cleavage of 0.06.
Variant C32G U24G has a self-cleavage of 0.02.
Work on C32G U24C yielded a self-cleavage of 0.05.
For C32A U12G, the self-cleavage was 0.06.
Work on C32A U12A yielded a self-cleavage of 0.07.
Variant C32A U12C has a self-cleavage of 0.04.
C32U G50C gave a self-cleavage of 0.09.
C32U G50U showed a self-cleavage of 0.11.
C32U G50A showed a self-cleavage of 0.1.
Work on C33A G51C yielded a self-cleavage of 0.05.
In the case of C33A G51U, the self-cleavage is reported as 0.05.
For C33A G51A, the self-cleavage was 0.06.
C33A G23C showed a self-cleavage of 0.02.
With C33A G23U the self-cleavage was 0.04.
Variant C33A G23A has a self-cleavage of 0.06.
Variant C32U U24C has a self-cleavage of 0.06.
Variant C32U U24A has a self-cleavage of 0.06.
Work on C32U U24G yielded a self-cleavage of 0.01.
With C32G G30A the self-cleavage was 0.03.
With C32G G30C the self-cleavage was 0.02.
C32G G30U showed a self-cleavage of 0.02.
For C32A U37C, the self-cleavage was 0.13.
C32A U37A showed a self-cleavage of 0.14.
Work on C32A U37G yielded a self-cleavage of 0.18.
Variant C32U G42C has a self-cleavage of 0.07.
For C32U G42U, the self-cleavage was 0.03.
In the case of C32U G42A, the self-cleavage is reported as 0.08.
C32U G47A gave a self-cleavage of 0.06.
C32U G47C showed a self-cleavage of 0.04.
Variant C32U G47U has a self-cleavage of 0.06.
Variant C32A G53C has a self-cleavage of 0.02.
C32A G53U showed a self-cleavage of 0.05.
For C32A G53A, the self-cleavage was 0.08.
In the case of C33G G19U, the self-cleavage is reported as 0.03.
In the case of C33G G19A, the self-cleavage is reported as 0.05.
C33G G19C showed a self-cleavage of 0.02.
C32G G23U gave a self-cleavage of 0.29.
Variant C32G G23C has a self-cleavage of 0.08.
C32G G23A gave a self-cleavage of 0.27.
With C32G U18C the self-cleavage was 0.15.
For C32G U18G, the self-cleavage was 0.14.
Variant C32G U18A has a self-cleavage of 0.14.
C32U U43C gave a self-cleavage of 0.06.
Variant C32U U43G has a self-cleavage of 0.09.
Work on C32U U43A yielded a self-cleavage of 0.09.
With C32G G13C the self-cleavage was 0.02.
C32G G13A showed a self-cleavage of 0.04.
With C32G G13U the self-cleavage was 0.01.
C32G G22A gave a self-cleavage of 0.1.
In the case of C32G G22U, the self-cleavage is reported as 0.07.
With C32G G22C the self-cleavage was 0.04.
Variant C33A G35U has a self-cleavage of 0.07.
Variant C33A G35A has a self-cleavage of 0.07.
For C33A G35C, the self-cleavage was 0.04.
C32U G34A gave a self-cleavage of 0.09.
For C32U G34U, the self-cleavage was 0.08.
Variant C32U G34C has a self-cleavage of 0.07.
C33A G50A showed a self-cleavage of 0.1.
C33A G50C showed a self-cleavage of 0.08.
Variant C33A G50U has a self-cleavage of 0.1.
For C32A G19U, the self-cleavage was 0.04.
C32A G19C gave a self-cleavage of 0.02.
In the case of C32A G19A, the self-cleavage is reported as 0.07.
Variant C33G has a self-cleavage of 0.06.
Work on C33A yielded a self-cleavage of 0.28.
For C32U U37G, the self-cleavage was 0.26.
In the case of C32U U37A, the self-cleavage is reported as 0.21.
For C32U U37C, the self-cleavage was 0.16.
With C32A U24A the self-cleavage was 0.06.
C32A U24C gave a self-cleavage of 0.04.
C32A U24G gave a self-cleavage of 0.02.
C32U G13C gave a self-cleavage of 0.01.
Variant C32U G13A has a self-cleavage of 0.03.
With C32U G13U the self-cleavage was 0.01.
Variant C33A G34A has a self-cleavage of 0.08.
For C33A G34C, the self-cleavage was 0.05.
With C33A G34U the self-cleavage was 0.06.
In the case of C33A G48U, the self-cleavage is reported as 0.04.
Variant C33A G48A has a self-cleavage of 0.04.
In the case of C33A G48C, the self-cleavage is reported as 0.05.
For C33A G47U, the self-cleavage was 0.04.
C33A G47A gave a self-cleavage of 0.04.
With C33A G47C the self-cleavage was 0.04.
Variant C32A G45C has a self-cleavage of 0.02.
C32A G45A gave a self-cleavage of 0.04.
Work on C32A G45U yielded a self-cleavage of 0.03.
